According to ChEMBL document CHEMBL1122383, “Potential tissue-imaging agents: 23-(trimethyl [117mSn]stannyl)-24-nor-5 alpha-cholan-3 beta-ol” (J Med Chem, 1983):

Columns and labels:
Homo sapiens [1] = species on record: Homo sapiens; experiment: Adsorbed radiation dose value was calculated to human spleen; assay type: functional
Outline: (§1)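 Human absorbed dose (rd/mCi) estimated from rat tissue distribution data re-expressed as percent kilogram dose per gram. Fraction of injected dose per human organ = (% kg dose/g × organ weight)/(kg body weight of man × 100). Cumulated activities were derived from these fractions and organ half-times, then combined with Sn-117m S values (rd/μCi-h).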

Homo sapiens [2] = species on record: Homo sapiens; experiment: Adsorbed radiation dose value was calculated to human total body; assay type: functional; outline: as §1
Homo sapiens [3] = species on record: Homo sapiens; experiment: Adsorbed radiation dose value was calculated to human liver; assay type: functional; outline: as §1
Homo sapiens [4] = species on record: Homo sapiens; experiment: Adsorbed radiation dose value was calculated to human lungs; assay type: functional; outline: as §1
Homo sapiens [5] = species on record: Homo sapiens; experiment: Adsorbed radiation dose value was calculated to human adrenal; assay type: functional; outline: as §1
Homo sapiens [6] = species on record: Homo sapiens; experiment: Adsorbed radiation dose value was calculated to human ovaries; assay type: functional, Female gonad; outline: as §1
Rattus norvegicus [7] = experiment: Tested for distribution of radioactivity in female rat tissue at 21 day after intravenous administration in blood; assay type: ADME, organism-based; settings: in vivo, 504 h
Outline: (§2)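 Rat tissue distribution followed intravenous injection of the tin-117m-labeled steroid into female rats. Adrenals, blood, kidneys, liver and ovaries were counted at the stated day. Values are percent dose/gram, given as the mean and range for three female rats.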

Rattus norvegicus [8] = experiment: Tested for distribution of radioactivity in female rat tissue at 7 day after intravenous administration in liver; assay type: ADME, organism-based; settings: in vivo, 168 h; outline: as §2
Rattus norvegicus [9] = experiment: Tested for distribution of radioactivity in female rat tissue at 7 day after intravenous administration in adrenal; assay type: ADME, organism-based; settings: in vivo, 168 h; outline: as §2
Rattus norvegicus [10] = experiment: Tested for distribution of radioactivity in female rat tissue at 3 day after intravenous administration in kidney; assay type: ADME, organism-based; settings: in vivo, 72 h; outline: as §2
Rattus norvegicus [11] = experiment: Tested for distribution of radioactivity in female rat tissue at 3 day after intravenous administration in adrenal; assay type: ADME, organism-based; settings: in vivo, 72 h; outline: as §2
Rattus norvegicus [12] = experiment: Tested for distribution of radioactivity in female rat tissue at 3 day after intravenous administration in liver; assay type: ADME, organism-based; settings: in vivo, 72 h; outline: as §2
Rattus norvegicus [13] = experiment: Tested for distribution of radioactivity in female rat tissue at 14d ay after intravenous administration in ovaries; assay type: ADME, organism-based; settings: in vivo; outline: as §2
Rattus norvegicus [14] = experiment: Tested for distribution of radioactivity in female rat tissue at 21 day after intravenous administration in adrenal; assay type: ADME, organism-based; settings: in vivo, 504 h; outline: as §2
Rattus norvegicus [15] = experiment: Tested for distribution of radioactivity in female rat tissue at 21 day after intravenous administration in ovaries; assay type: ADME, organism-based; settings: in vivo, 504 h; outline: as §2
Rattus norvegicus [16] = experiment: Tested for distribution of radioactivity in female rat tissue at 7 day after intravenous administration in ovaries; assay type: ADME, organism-based; settings: in vivo, 168 h; outline: as §2
Rattus norvegicus [17] = experiment: Tested for distribution of radioactivity in female rat tissue at 3 day after intravenous administration in blood; assay type: ADME, organism-based; settings: in vivo, 72 h; outline: as §2
Rattus norvegicus [18] = experiment: Tested for distribution of radioactivity in female rat tissue at 14d ay after intravenous administration in kidney; assay type: ADME, organism-based; settings: in vivo; outline: as §2
Rattus norvegicus [19] = experiment: Tested for distribution of radioactivity in female rat tissue at 7 day after intravenous administration in blood; assay type: ADME, organism-based; settings: in vivo, 168 h; outline: as §2
Rattus norvegicus [20] = experiment: Tested for distribution of radioactivity in female rat tissue at 14d ay after intravenous administration in liver; assay type: ADME, organism-based; settings: in vivo; outline: as §2
Rattus norvegicus [21] = experiment: Tested for distribution of radioactivity in female rat tissue at 14d ay after intravenous administration in adrenal; assay type: ADME, organism-based; settings: in vivo; outline: as §2
Rattus norvegicus [22] = experiment: Tested for distribution of radioactivity in female rat tissue at 7 day after intravenous administration in kidney; assay type: ADME, organism-based; settings: in vivo, 168 h; outline: as §2
Rattus norvegicus [23] = experiment: Tested for distribution of radioactivity in female rat tissue at 21 day after intravenous administration in kidney; assay type: ADME, organism-based; settings: in vivo, 504 h; outline: as §2
Rattus norvegicus [24] = experiment: Tested for distribution of radioactivity in female rat tissue at 14d ay after intravenous administration in blood; assay type: ADME, organism-based; settings: in vivo; outline: as §2
Rattus norvegicus [25] = experiment: Tested for distribution of radioactivity in female rat tissue at 3 day after intravenous administration in ovaries; assay type: ADME, organism-based; settings: in vivo, 72 h; outline: as §2
[26] = It is the ratio of adrenal to blood measured on day1 after iv administration in rat.; assay type: functional, organism-based
Outline: (§3)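 Female rats received an intravenous injection of the tin-117m-labeled steroid. Adrenal/blood and adrenal/liver ratios were calculated from percent dose per gram of tissue at the stated day after injection.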

[27] = It is the ratio of adrenal to blood measured on day 14 after iv administration in rat.; assay type: functional, organism-based; outline: as §3
[28] = It is the ratio of adrenal to liver measured on day 3 after iv administration in rat.; assay type: functional, organism-based; outline: as §3
Rattus norvegicus [29] = experiment: Adrenal Uptake was determined on day1 after iv administration into rat; assay type: functional, organism-based
Outline: (§4)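 The tin-117m-labeled steroid was injected intravenously into female rats. Adrenal glands were taken at the stated day after injection, up to 21 days. Radioactivity was reported as percent of injected dose, given as the mean and range.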

Rattus norvegicus [30] = experiment: Adrenal Uptake was determined on day 7 after iv administration into rat; assay type: functional, organism-based; outline: as §4
[31] = It is the ratio of adrenal to liver measured on day 14 after iv administration in rat.; assay type: functional, organism-based; outline: as §3
Rattus norvegicus [32] = experiment: Adrenal Uptake was determined on day 21 after iv administration into rat; assay type: functional, organism-based; outline: as §4
Homo sapiens [33] = species on record: Homo sapiens; experiment: Adsorbed radiation dose value was calculated to human body; assay type: functional, organism-based
Outline: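 Rat tissue distribution data were converted to percent kilogram dose per gram. The fraction of injected dose in each human organ was taken as (% kg dose/g × organ weight)/(kg body weight × 100). Cumulated activities came from these fractions and organ half-times. Sn-117m S values (rd/µCi-h) then gave the absorbed dose in rd/mCi.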

[34] = It is the ratio of adrenal to liver measured on day1 after iv administration in rat.; assay type: functional, organism-based; outline: as §3
[35] = It is the ratio of adrenal to blood measured on day 7 after iv administration in rat.; assay type: functional, organism-based; outline: as §3
[36] = It is the ratio of adrenal to blood measured on day 3 after iv administration in rat.; assay type: functional, organism-based; outline: as §3
Rattus norvegicus [37] = experiment: Adrenal Uptake was determined on day 14 after iv administration into rat; assay type: functional, organism-based; outline: as §4
[38] = It is the ratio of adrenal to liver measured on day 21 after iv administration in rat.; assay type: functional, organism-based; outline: as §3
[39] = It is the ratio of adrenal to liver measured on day 7 after iv administration in rat.; assay type: functional, organism-based; outline: as §3
[40] = It is the ratio of adrenal to blood measured on day 21 after iv administration in rat.; assay type: functional, organism-based; outline: as §3
Rattus norvegicus [41] = experiment: Adrenal Uptake was determined on day 3 after iv administration into rat; assay type: functional, organism-based; outline: as §4

Question: What does the source list for `CC(C)[Te]CCC(C)C1CC[C@H]2[C@@H]3CC[C@H]4CC(O)CCC4(C)[C@H]3CCC12C` (some centres not stated)?
Answer: Dose (Homo sapiens [1]): 1.4 rd mCi-1; Dose (Homo sapiens [2]): 0.8 rd mCi-1; Dose (Homo sapiens [3]): 1.6 rd mCi-1; Dose (Homo sapiens [4]): 1.3 rd mCi-1; Dose (Homo sapiens [5]): 98 rd mCi-1; Dose (Homo sapiens [6]): 8 rd mCi-1

Question: Which results are given for `CC(C)[Te]CCCC(C)C1CCC2C3CC=C4CC(O)CCC4(C)C3CCC12C` (configuration not stated)?
Answer: Dose (Homo sapiens [1]): 34 rd mCi-1; Dose (Homo sapiens [2]): 1.4 rd mCi-1; Dose (Homo sapiens [3]): 2 rd mCi-1; Dose (Homo sapiens [4]): 1.9 rd mCi-1; Dose (Homo sapiens [5]): 210 rd mCi-1; Dose (Homo sapiens [6]): 13 rd mCi-1

Question: With Stannanyl complex [listing 1 of 2 here] as the compound, how does the Dose/g (Rattus norvegicus [7]) read?
Answer: Its Dose/g is 0.1%.

Question: What about the Dose/g (Rattus norvegicus [8]) of the same compound?
Answer: Its Dose/g is 0.44%.

Question: And the Dose/g (Rattus norvegicus [9])?
Answer: Its Dose/g is 19.37%.

Question: What about the Dose/g (Rattus norvegicus [10]) of the same compound?
Answer: The Dose/g was 0.79%.

Question: What about the Dose/g (Rattus norvegicus [11]) of the same compound?
Answer: The Dose/g was 50.88%.

Question: What about the Dose/g (Rattus norvegicus [12]) of the same compound?
Answer: The Dose/g was 2.13%.

Question: And the Dose/g (Rattus norvegicus [13])?
Answer: Its Dose/g is 2.53%.

Question: And the Dose/g (Rattus norvegicus [14])?
Answer: The Dose/g was 2.33%.

Question: And the Dose/g (Rattus norvegicus [15])?
Answer: The Dose/g was 1.26%.

Question: And the Dose/g (Rattus norvegicus [16])?
Answer: Its Dose/g is 4.9%.

Question: What about the Dose/g (Rattus norvegicus [17]) of the same compound?
Answer: The Dose/g was 0.8%.

Question: What about the Dose/g (Rattus norvegicus [18]) of the same compound?
Answer: Its Dose/g is 0.38%.

Question: What about the Dose/g (Rattus norvegicus [19]) of the same compound?
Answer: The Dose/g was 0.19%.

Question: What about the Dose/g (Rattus norvegicus [20]) of the same compound?
Answer: The Dose/g was 0.2%.

Question: And the Dose/g (Rattus norvegicus [21])?
Answer: The Dose/g was 7.46%.

Question: And the Dose/g (Rattus norvegicus [22])?
Answer: Its Dose/g is 0.54%.

Question: What about the Dose/g (Rattus norvegicus [23]) of the same compound?
Answer: The Dose/g was 0.26%.

Question: What about the Dose/g (Rattus norvegicus [24]) of the same compound?
Answer: Its Dose/g is 0.15%.

Question: And the Dose/g (Rattus norvegicus [25])?
Answer: Its Dose/g is 10.99%.

Question: With Stannanyl complex [listing 2 of 2 here] as the compound, how does the Ratio [26] read?
Answer: The Ratio was 33.7.

Question: What about the Ratio [27] of the same compound?
Answer: Its Ratio is 49.7.

Question: And the Ratio [28]?
Answer: The Ratio was 23.9.

Question: And the Dose (Homo sapiens [1])?
Answer: The Dose was 7.7 rd mCi-1.

Question: What about the Adrenal uptake (Rattus norvegicus [29]) of the same compound?
Answer: Its Adrenal uptake is 2.51.

Question: What about the Adrenal uptake (Rattus norvegicus [30]) of the same compound?
Answer: Its Adrenal uptake is 1.1.

Question: And the Ratio [31]?
Answer: Its Ratio is 37.3.

Question: And the Adrenal uptake (Rattus norvegicus [32])?
Answer: Its Adrenal uptake is 0.16.

Question: And the Dose (Homo sapiens [33])?
Answer: Its Dose is 0.77 rd mCi-1.

Question: And the Ratio [34]?
Answer: The Ratio was 9.1.

Question: And the Dose (Homo sapiens [3])?
Answer: The Dose was 5.3 rd mCi-1.

Question: What about the Dose (Homo sapiens [4]) of the same compound?
Answer: Its Dose is 4.1 rd mCi-1.

Question: And the Ratio [35]?
Answer: The Ratio was 102.

Question: And the Ratio [36]?
Answer: Its Ratio is 63.6.

Question: And the Dose (Homo sapiens [5])?
Answer: Its Dose is 83 rd mCi-1.

Question: And the Adrenal uptake (Rattus norvegicus [37])?
Answer: The Adrenal uptake was 0.34.

Question: And the Dose (Homo sapiens [6]; Female gonad)?
Answer: The Dose was 4.4 rd mCi-1.

Question: And the Ratio [38]?
Answer: Its Ratio is 16.6.

Question: What about the Ratio [39] of the same compound?
Answer: The Ratio was 44.

Question: What about the Ratio [40] of the same compound?
Answer: Its Ratio is 23.3.

Question: What about the Adrenal uptake (Rattus norvegicus [41]) of the same compound?
Answer: The Adrenal uptake was 2.86.
